# Tested on: HEK-293T
# Assay: Multiplex assay against HEK293T
# Format: toxicity, cell-based
# Details: human
# Summary of the method: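 Live cells were stained at seeding with Hoechst33342, BioTracker Green Microtubule Cytoskeleton Dye, MitoTracker Red and Annexin V Alexa Fluor 680, then imaged on a CQ1 microscope at 37°C and 5% CO2 after compound addition. CellPathfinder machine-learning gating split cells into Hoechst high-intensity objects or normal cells. Normal cells were split into healthy, pyknosed or fragmented nuclei, and pyknosed cells into mitotic or apoptotic. Tubulin, mitochondrial-mass and membrane-permeability phenotypes are per cents of healthy-nucleus cells.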
# [1] = 12 h, 1 µM, compound concentration 1 uM, replicate 1
# [2] = 12 h, 1 µM, compound concentration 1 uM, replicate 2
# [3] = 12 h, 10 µM, compound concentration 10 uM, replicate 1
# [4] = 12 h, 10 µM, compound concentration 10 uM, replicate 2
# [5] = 24 h, 1 µM, compound concentration 1 uM, replicate 1
# [6] = 24 h, 1 µM, compound concentration 1 uM, replicate 2
# [7] = 24 h, 10 µM, compound concentration 10 uM, replicate 1
# [8] = 24 h, 10 µM, compound concentration 10 uM, replicate 2
# [9] = 48 h, 1 µM, compound concentration 1 uM, replicate 1
# [10] = 48 h, 1 µM, compound concentration 1 uM, replicate 2
# [11] = 48 h, 10 µM, compound concentration 10 uM, replicate 1
# [12] = 48 h, 10 µM, compound concentration 10 uM, replicate 2
structure (smiles),measurement,setting,value
Cl.N=C(N)NC(=O)Cc1c(Cl)cccc1Cl [GUANFACINE HYDROCHLORIDE],Population Apoptotic (%),[1],29%
same,Population Fragmented Nuclei (%),[1],3%
same,Population Healthy Nuclei (%),[1],84%
same,Population Hoechst High Intensity Objects (%),[1],7%
same,Population Membrane Permeable-Phenotype (%),[1],0%
same,Population Mitochondria Different-Phenotype (%),[1],46%
same,Population Mitotic Cells (%),[1],70%
same,Population Normal (%),[1],92%
same,Population Pyknosed Nuclei (%),[1],11%
same,Population Tubulin-Different-Phenotype (%),[1],31%
same,Total Cell Count,[1],384
same,Population Apoptotic (%),[2],47%
same,Population Fragmented Nuclei (%),[2],5%
same,Population Healthy Nuclei (%),[2],76%
same,Population Hoechst High Intensity Objects (%),[2],12%
same,Population Mitochondria Different-Phenotype (%),[2],67%
same,Population Mitotic Cells (%),[2],52%
same,Population Normal (%),[2],87%
same,Population Pyknosed Nuclei (%),[2],17%
same,Total Cell Count,[2],289
same,Population Apoptotic (%),[3],52%
same,Population Fragmented Nuclei (%),[3],12%
same,Population Healthy Nuclei (%),[3],67%
same,Population Hoechst High Intensity Objects (%),[3],7%
same,Population Membrane Permeable-Phenotype (%),[3],0%
same,Population Mitochondria Different-Phenotype (%),[3],61%
same,Population Mitotic Cells (%),[3],47%
same,Population Normal (%),[3],92%
same,Population Pyknosed Nuclei (%),[3],20%
same,Population Tubulin-Different-Phenotype (%),[3],43%
same,Total Cell Count,[3],296
same,Population Apoptotic (%),[4],34%
same,Population Fragmented Nuclei (%),[4],8%
same,Population Healthy Nuclei (%),[4],77%
same,Population Hoechst High Intensity Objects (%),[4],10%
same,Population Mitochondria Different-Phenotype (%),[4],69%
same,Population Mitotic Cells (%),[4],65%
same,Population Normal (%),[4],89%
same,Population Pyknosed Nuclei (%),[4],14%
same,Population Tubulin-Different-Phenotype (%),[4],38%
same,Total Cell Count,[4],365
same,Population Apoptotic (%),[5],36%
same,Population Fragmented Nuclei (%),[5],8%
same,Population Healthy Nuclei (%),[5],80%
same,Population Hoechst High Intensity Objects (%),[5],4%
same,Population Membrane Permeable-Phenotype (%),[5],0%
same,Population Mitochondria Different-Phenotype (%),[5],27%
same,Population Mitotic Cells (%),[5],63%
same,Population Normal (%),[5],95%
same,Population Pyknosed Nuclei (%),[5],11%
same,Population Tubulin-Different-Phenotype (%),[5],21%
same,Total Cell Count,[5],493
same,Population Apoptotic (%),[6],50%
same,Population Fragmented Nuclei (%),[6],4%
same,Population Healthy Nuclei (%),[6],83%
same,Population Hoechst High Intensity Objects (%),[6],10%
same,Population Mitochondria Different-Phenotype (%),[6],42%
same,Population Mitotic Cells (%),[6],50%
same,Population Normal (%),[6],89%
same,Population Tubulin-Different-Phenotype (%),[6],19%
same,Total Cell Count,[6],344
same,Population Apoptotic (%),[7],46%
same,Population Fragmented Nuclei (%),[7],11%
same,Population Healthy Nuclei (%),[7],75%
same,Population Hoechst High Intensity Objects (%),[7],7%
same,Population Membrane Permeable-Phenotype (%),[7],0%
same,Population Mitochondria Different-Phenotype (%),[7],48%
same,Population Mitotic Cells (%),[7],53%
same,Population Normal (%),[7],92%
same,Population Pyknosed Nuclei (%),[7],12%
same,Population Tubulin-Different-Phenotype (%),[7],39%
same,Total Cell Count,[7],343
same,Population Apoptotic (%),[8],36%
same,Population Fragmented Nuclei (%),[8],6%
same,Population Healthy Nuclei (%),[8],83%
same,Population Hoechst High Intensity Objects (%),[8],9%
same,Population Mitochondria Different-Phenotype (%),[8],50%
same,Population Mitotic Cells (%),[8],63%
same,Population Normal (%),[8],90%
same,Population Pyknosed Nuclei (%),[8],10%
same,Population Tubulin-Different-Phenotype (%),[8],27%
same,Total Cell Count,[8],454
same,Population Apoptotic (%),[9],15%
same,Population Fragmented Nuclei (%),[9],15%
same,Population Healthy Nuclei (%),[9],78%
same,Population Hoechst High Intensity Objects (%),[9],2%
same,Population Membrane Permeable-Phenotype (%),[9],1%
same,Population Mitochondria Different-Phenotype (%),[9],22%
same,Population Mitotic Cells (%),[9],84%
same,Population Normal (%),[9],97%
same,Population Pyknosed Nuclei (%),[9],6%
same,Population Tubulin-Different-Phenotype (%),[9],21%
same,Total Cell Count,[9],680
same,Population Apoptotic (%),[10],34%
same,Population Fragmented Nuclei (%),[10],10%
same,Population Healthy Nuclei (%),[10],79%
same,Population Hoechst High Intensity Objects (%),[10],7%
same,Population Membrane Permeable-Phenotype (%),[10],0%
same,Population Mitochondria Different-Phenotype (%),[10],32%
same,Population Mitotic Cells (%),[10],65%
same,Population Normal (%),[10],92%
same,Population Pyknosed Nuclei (%),[10],9%
same,Population Tubulin-Different-Phenotype (%),[10],14%
same,Total Cell Count,[10],560
same,Population Apoptotic (%),[11],47%
same,Population Fragmented Nuclei (%),[11],17%
same,Population Healthy Nuclei (%),[11],73%
same,Population Hoechst High Intensity Objects (%),[11],6%
same,Population Membrane Permeable-Phenotype (%),[11],0%
same,Population Mitochondria Different-Phenotype (%),[11],31%
same,Population Mitotic Cells (%),[11],52%
same,Population Normal (%),[11],93%
same,Population Pyknosed Nuclei (%),[11],9%
same,Population Tubulin-Different-Phenotype (%),[11],14%
same,Total Cell Count,[11],421
same,Population Apoptotic (%),[12],50%
same,Population Fragmented Nuclei (%),[12],12%
same,Population Healthy Nuclei (%),[12],80%
same,Population Hoechst High Intensity Objects (%),[12],10%
same,Population Mitochondria Different-Phenotype (%),[12],33%
same,Population Mitotic Cells (%),[12],50%
same,Population Normal (%),[12],89%
same,Population Pyknosed Nuclei (%),[12],6%
same,Population Tubulin-Different-Phenotype (%),[12],20%
same,Total Cell Count,[12],612

# Reference: ChEMBL document CHEMBL5058577, “EUbOPEN Chemogenomics Library 2 (Multiplex)” (2022)
